Measurements collected from several papers.
Compare with care: the assays were run in different laboratories.
Cell line: HepG2
Read-out: cell growth or viability

`COc1cc(/C=C/C(=O)CC(=O)/C=C/c2ccc(O)c(OC)c2)ccc1O` gave a CC50 of ~42 µM (MTT; 24 h).
`COC(=O)c1c(C)ncn1CC(c1c[nH]c2ccccc12)c1c[nH]c2ccccc12` has a CC50 of > 20 µM (MTS; 24 h).
`O=C(c1ccc(Nc2ncc(Cl)c(-c3ccc(Cl)s3)n2)cc1)N1CCC(N2CCCC2)CC1` gave a CC50 of 5.1 µM (44 h).
With `N=C(N)NCc1ccc(NC(=O)c2ccc(C(=O)Nc3ccc(C4=CCN(C(=N)N)CC4)cc3)cn2)cc1` the CC50 was 739 µM (MTS; 24 h).
The CC50 of `COC(=O)c1c(C)ncn1CC(c1c[nH]c2cc(Br)ccc12)c1c[nH]c2cc(Br)ccc12` is reported as > 20 µM (MTS; 24 h).
The CC50 of `N=C(N)NCc1ccc(NC(=O)c2ccc(C(=O)Nc3cnc(C4=CCN(C(=N)N)CC4)cn3)cc2)cc1` is reported as 585 µM (MTS; 24 h).
With `CCOC(=O)c1c(C)ncn1CC(c1cn(C)c2ccc([N+](=O)[O-])cc12)c1cn(C)c2ccc([N+](=O)[O-])cc12` the CC50 was > 20 µM (MTS; 24 h).
With `COc1ccc(NC(=O)N2CCCCN3[C@H](COCCC(=O)O)[C@H](c4ccc(C#Cc5ccccc5)cc4)[C@@H]3C2)cc1` the CC50 was > 40 µM.
With `NCC(=O)CCC(=O)O` the CC50 was > 1000 µM (ATP luminescence).
`N=C(N)NCc1ccc(NC(=O)c2ccc(C(=O)Nc3ccc(C4=CCN(C(=N)N)CC4)nn3)cc2)cc1` has a CC50 of 326 µM (MTS; 24 h).
The CC50 of `Cc1cn(CC(c2cn(C)c3ccccc23)c2cn(C)c3ccccc23)nn1` is reported as > 20 µM (MTS; 24 h).
With `Cc1cc(Nc2ccc(S(F)(F)(F)(F)F)cc2)n2ccnc2n1` the CC50 was > 50 µM.
`COc1ccc(NC(=O)N2CCCCN3[C@H](CN(C)S(C)(=O)=O)[C@H](c4ccc(C#Cc5ccccc5)cc4)[C@@H]3C2)cc1` has a CC50 of > 40 µM.
`Cc1ccc(-c2nc(Nc3ccc(C(=O)N4CCC(N5CCCC5)CC4)cc3)ncc2Cl)s1` gave a CC50 of 9.3 µM (44 h).
With `COC(=O)c1c(C)ncn1CC(c1cn(C)c2ccccc12)c1cn(C)c2ccccc12` the CC50 was > 20 µM (MTS; 24 h).
The CC50 of `O=[N+]([O-])c1ccc(-c2nc3cccc(O)c3[nH]2)o1` is reported as 37 µM (resazurin; 72 h).
